High-throughput results from PubChem BioAssay.
MEKK2wt PB1 HTS: modulators of MEK5 binding to wildtype MEKK2, primary screen, biochemical, multiplex bead flow cytometry, Alexa488-MEK5; Mitogen-activated protein kinase kinase kinase 2 (Homo sapiens), Q9Y2U5; Alexa488-MEK5 binding to MEKK2 WT; actives lie on both sides; binding response (% of control), % at 10 µM; 1.1% of 290,000 active; AID 1531, 2009; in the data active = binding response below about 67% or above about 130%
MEKK3 PB1 HTS: modulators of MEKK3-MEK5 PB1 binding, primary screen, biochemical, wildtype MEKK3, multiplex bead flow cytometry, Alexa488-MEK5 | 1.4% of 290,000 active | bead-based flow cytometry, Alexa488-MEK5 binding to MEKK3; actives lie on both sides; 0 = blocked by unlabeled MEK5, 100 = vehicle | binding response (% of control), % at 10 µM | Mitogen-activated protein kinase kinase kinase 3 (Homo sapiens), Q99759;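 active = binding response more than 3 SD above or below the average of its plate-row segment, actives on both sides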;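 note: Alexa488 bead fluorescence after subtracting the streptavidin-only scavenger bead signal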
Lipid droplet: inhibitors of hepatocyte lipid droplet formation, primary screen, imaging, high-throughput imaging, BODIPY stain; AML12 mouse hepatocytes, oleate lipid droplets; inhibition, % at 6.5 µM; 0.4% of 240,000 active;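 active = lipid droplet intensity inhibited by at least 50%, with more than 500 cells counted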
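Material – AML12 mouse liver cells · Also added – oleate loading, 100 µM · Compound dosing – 6.5 µM single-point dosing · Times – overnight treatment with compound plus oleate · Measured by – fluorescence imaging, 20x objective, two fields per well · Read-out – percent inhibition of filter-corrected integrated lipid droplet intensity per well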
MEKK2 mut-MEK5: MEK5 binding signal on mutant MEKK2 PB1, primary screen, biochemical, multiplex bead flow cytometry, Alexa488-MEK5 | Alexa488-MEK5 binding to MEKK2 mutant | percent response, % at 10 µM | 0.35% of 290,000 active; in the data active = percent response above about 24%, passing the limit was not always enough
MEKK2wt confirm: modulators of MEK5 binding to wildtype MEKK2, confirmation, biochemical, single concentration, multiplex bead flow cytometry; shares compounds with MEKK3 PB1 HTS; Alexa488-MEK5 binding to MEKK2 WT; actives lie on both sides; binding response (% of control), % at 10 µM; 2.4% of 5,900 active; in the data active = binding response below about 16% or above about 210%; inactive = in between
MEKK2mut confirm: mutant MEKK2 PB1-MEK5 binding signal retest – biochemical, single concentration, multiplex bead flow cytometry, confirmation; AID 1893, 2009; shares compounds with MEKK3 PB1 HTS; Alexa488-MEK5 binding to MEKK2 mutant; percent response, % at 10 µM; 2% of 5,900 active; in the data active = percent response mostly above about 71%, no sharp cut-off; inactive = mostly below about 38%;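 note: higher means compound restores mutant binding toward wildtype level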
MEKK3 confirm: MEKK3 wild-type PB1 binding to MEK5, inhibitors, confirmation, biochemical, bead multiplex flow cytometry, single concentration, wildtype. shares compounds with MEKK3 PB1 HTS. binding response (% of control), % at 10 µM. Alexa488-MEK5 binding to MEKK3; stronger effect = lower value. 1.8% of 5,900 active. AID 1894, 2009;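 active = binding response below 72% of control, or above a set upper limit, though filed actives all read lower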;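 note: 100% = DMSO only wells and 0% = binding blocked by excess unlabeled MEK5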
An asterisk follows results filed as active; [ ] = remark or other dose. Shown are actives, neighbours in structure and some others; about 2.6% of the full set was active somewhere.

What do the screens show for `COc1cccc(OC)c1-c1nn2c(-c3cc(-c4ccccc4)n[nH]3)nnc2s1`?
MEKK2wt PB1 HTS: 80; MEKK3 PB1 HTS: 78*[inhibitor]; MEKK2 mut-MEK5: -12; MEKK2wt confirm: 32; MEKK2mut confirm: -26; MEKK3 confirm: 48*

How did COc1ccc(CCNC(=O)CSc2nnc(Cc3cccn3C)n2C)cc1OC do in these assays?
MEKK2wt PB1 HTS: 100; MEKK3 PB1 HTS: 99; Lipid droplet: -3; MEKK2 mut-MEK5: 5

How did COc1ccc(OC)c2sc(N(CCN(C)C)C(=O)c3ccc4ccccc4c3)nc12 do in these assays?
MEKK2wt PB1 HTS: 134; MEKK3 PB1 HTS: 105; Lipid droplet: 1; MEKK2 mut-MEK5: 11

Results for O=S(=O)(NC(=S)c1ccccc1)c1ccc(F)cc1 ?
MEKK2wt PB1 HTS: 109; MEKK3 PB1 HTS: 109; Lipid droplet: 12; MEKK2 mut-MEK5: 14

Results for Cc1occc1C(=O)NNC(=O)c1ccc(F)cc1 ?
MEKK2wt PB1 HTS: -1.0*[inhibitor]; MEKK3 PB1 HTS: 0.0*[inhibitor]; MEKK2 mut-MEK5: -17; MEKK2wt confirm: 104; MEKK2mut confirm: 2; MEKK3 confirm: 103

What do the screens show for `Nc1c(-c2ccccc2)cnn1-c1ccc(C(=O)O)cc1`?
MEKK2wt PB1 HTS: 81; MEKK3 PB1 HTS: 82*[inhibitor]; Lipid droplet: 4; MEKK2 mut-MEK5: -25; MEKK2wt confirm: 100; MEKK2mut confirm: 1; MEKK3 confirm: 104

What do the screens show for `CC1=CS(=O)(=O)CC1Sc1ncn[nH]1` (configuration not stated)?
MEKK2wt PB1 HTS: 76; MEKK3 PB1 HTS: 64*[inhibitor]; Lipid droplet: 4; MEKK2 mut-MEK5: 5; MEKK2wt confirm: 42; MEKK2mut confirm: 0; MEKK3 confirm: 81

Results for Cc1ccc(NC(=O)c2ccc(CN3CCN(C)CC3)cc2)cc1Nc1nccc(-c2cccnc2)n1 ?
MEKK3 PB1 HTS: 115; MEKK3 confirm: 103

Results for COc1ccc(N2CC(C(=O)Nc3ccc(S(=O)(=O)N4CCCC4)cc3)CC2=O)cc1 (configuration not stated) ?
MEKK2wt PB1 HTS: 94; MEKK3 PB1 HTS: 100; Lipid droplet: -2; MEKK2 mut-MEK5: 1

Results for CCOC(=O)/C=C/C(=O)Nc1ccc(S(=O)(=O)Nc2nccs2)cc1 ?
MEKK2wt PB1 HTS: 99; MEKK3 PB1 HTS: 99; Lipid droplet: 6; MEKK2 mut-MEK5: -6

How did O=C(CSc1cc(Cl)ccc1Cl)NC1CCCC1 do in these assays?
MEKK2wt PB1 HTS: 101; MEKK3 PB1 HTS: 100; Lipid droplet: 2; MEKK2 mut-MEK5: 3

How did COc1ccc(NC(=O)N2CCN(c3ccc([N+](=O)[O-])cc3)CC2)cc1OC do in these assays?
MEKK2wt PB1 HTS: 56; MEKK3 PB1 HTS: 45*[inhibitor]; Lipid droplet: 9; MEKK2 mut-MEK5: -13; MEKK2wt confirm: 87; MEKK2mut confirm: -2; MEKK3 confirm: 80
